assay: Inhibition of HIV Protease using Abz-Thr-Ile-Nle-Phe(NO2)-Gln-Arg as fluorogenic substrate by fluorimetry; set-up: species or system Human immunodeficiency virus; details: not given; call rule not given here
Summary of the method: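 Commercial HIV-PR at 10 nm final, in pH 5.5 MES buffer (100 mM MES/NaOH, 400 mM NaCl, 1 mM EDTA, 1 mM DTT), 25 °C thermostated cuvette. Substrate at 30 μM final. Excitation 325 nm, emission 420 nm. Enzyme added after 1.5 min and inhibitor (DMSO stock) after a further 1 min, then read 10 min. IC50 from initial rates over several inhibitor concentrations, at least three independent experiments.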

In the case of `CC(C)CN(C[C@@H](O)CNc1ccc2[nH]ccc2c1)S(=O)(=O)c1ccc([N+](=O)[O-])cc1`, the IC50 is reported as “Not Active”.

same assay, conditions: read-out: IC50

First: CC(C)CN(C[C@@H](O)COc1ccc2cc[nH]c2c1)S(=O)(=O)c1ccc([N+](=O)[O-])cc1
Second: CC(C)CN(C[C@@H](O)COc1ccc2[nH]ccc2c1)S(=O)(=O)c1ccc([N+](=O)[O-])cc1
The IC50 of the first is 4.6-fold higher: 46 µM for the first, 10 µM for the second. The second is the more potent here.

First: CC(C)(C)NC(=O)[C@@H]1C[C@@H]2CCCC[C@@H]2CN1C[C@@H](O)COc1ccc2cc[nH]c2c1
Second: CC(C)(C)NC(=O)[C@@H]1C[C@@H]2CCCC[C@@H]2CN1C[C@@H](O)COc1ccc2[nH]ccc2c1
The IC50 of the first is 9.9-fold higher: 138 µM for the first, 14 µM for the second. The second is the more potent here.

First: COc1ccc(S(=O)(=O)N(CC(C)C)C[C@@H](O)CNc2ccc3[nH]ccc3c2)cc1OC
Second: COc1ccc(S(=O)(=O)N(CC(C)C)C[C@@H](O)COC(=O)Nc2ccc3[nH]ccc3c2)cc1OC
The IC50 of the first is 3.1-fold higher: 4400 µM for the first, 1400 µM for the second.

Compared with `CC(C)(C)NC(=O)[C@@H]1C[C@@H]2CCCC[C@@H]2CN1C[C@@H](O)COc1cccc2[nH]ccc12`, `CC(C)(C)NC(=O)[C@@H]1C[C@@H]2CCCC[C@@H]2CN1C[C@@H](O)CNc1cccc2[nH]ccc12` is 6.5-fold higher in IC50: 24 µM for the first, 157 µM for the second.

Compared with `COc1ccc(S(=O)(=O)N(CC(C)C)C[C@@H](O)CNc2cccc3[nH]ccc23)cc1OC`, `COc1ccc(S(=O)(=O)N(CC(C)C)C[C@@H](O)COC(=O)Nc2cccc3[nH]ccc23)cc1OC` is 1.8-fold higher in IC50: 336 µM for the first, 615 µM for the second.

First: CC(C)(C)NC(=O)[C@@H]1C[C@@H]2CCCC[C@@H]2CN1C[C@@H](O)COC(=O)Nc1cccc2[nH]ccc12
Second: CC(C)(C)NC(=O)[C@@H]1C[C@@H]2CCCC[C@@H]2CN1C[C@@H](O)COC(=O)Nc1ccc2[nH]ccc2c1
The IC50 of the first is 12-fold lower: 50 µM for the first, 606 µM for the second. The first is the more potent here.

First: CC(C)CN(C[C@@H](O)COc1ccc2[nH]ccc2c1)S(=O)(=O)c1ccc(N)cc1
Second: COc1ccc(S(=O)(=O)N(CC(C)C)C[C@@H](O)COc2ccc3[nH]ccc3c2)cc1OC
The IC50 of the first is 12-fold higher: 12 µM for the first, 1 µM for the second. The second is the more potent here.

First: CC(C)(C)NC(=O)[C@@H]1C[C@@H]2CCCC[C@@H]2CN1C[C@@H](O)CNc1ccc2[nH]ccc2c1
Second: COc1ccc(S(=O)(=O)N(CC(C)C)C[C@@H](O)COC(=O)Nc2ccc3[nH]ccc3c2)cc1
The IC50 of the first is 22-fold higher: 176 µM for the first, 8 µM for the second. The second is the more potent here.

First: CC(C)CN(C[C@@H](O)CNc1cccc2[nH]ccc12)S(=O)(=O)c1ccc([N+](=O)[O-])cc1
Second: CC(C)CN(C[C@@H](O)COC(=O)Nc1cccc2[nH]ccc12)S(=O)(=O)c1ccc([N+](=O)[O-])cc1
The IC50 of the first is 37-fold higher: 2630 µM for the first, 72 µM for the second.

`COc1ccc(S(=O)(=O)N(CC(C)C)C[C@@H](O)COc2ccc3cc[nH]c3c2)cc1OC` and `COc1ccc(S(=O)(=O)N(CC(C)C)C[C@@H](O)COc2cccc3[nH]ccc23)cc1OC` are within 1.5-fold of each other in IC50: 346 µM for the first, 336 µM for the second.

Going from `CC(C)CN(C[C@@H](O)COC(=O)Nc1ccc2[nH]ccc2c1)S(=O)(=O)c1ccc([N+](=O)[O-])cc1` to `CC(C)CN(C[C@@H](O)COc1cccc2[nH]ccc12)S(=O)(=O)c1ccc([N+](=O)[O-])cc1`, the IC50 rises from 2 µM to 346 µM (170-fold).

— ChEMBL document CHEMBL3351348, “Synthesis and biological evaluation of new simple indolic non peptidic HIV Protease inhibitors: the effect of different substitution patterns” (Bioorg Med Chem, 2014)
